{"source": "ChEMBL document CHEMBL1137350", "about": "“Discovery of a new class of macrocyclic antagonists to the human motilin receptor” (J Med Chem, 2006)", "key": {"Oryctolagus cuniculus": {"organism": "Oryctolagus cuniculus", "assay": "Antagonist activity against rabbit duodenum", "conditions": "read-out: pA2 (converted)"}, "Motilin receptor [1]": {"biological_target": "T1, Motilin receptor (Homo sapiens, UniProt O43193)", "T1 sequence (O43193 whole entry)": "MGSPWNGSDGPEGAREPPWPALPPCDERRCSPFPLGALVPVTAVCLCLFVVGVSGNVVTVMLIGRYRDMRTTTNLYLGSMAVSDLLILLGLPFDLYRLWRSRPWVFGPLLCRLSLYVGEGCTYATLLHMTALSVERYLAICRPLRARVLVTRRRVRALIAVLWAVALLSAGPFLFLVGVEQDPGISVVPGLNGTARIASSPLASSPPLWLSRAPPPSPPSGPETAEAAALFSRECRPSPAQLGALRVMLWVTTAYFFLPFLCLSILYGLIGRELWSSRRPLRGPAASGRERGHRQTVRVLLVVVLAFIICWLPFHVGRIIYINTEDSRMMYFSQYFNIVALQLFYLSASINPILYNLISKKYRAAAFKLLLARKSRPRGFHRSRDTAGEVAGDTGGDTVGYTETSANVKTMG", "assay": "Activity at human MOTR expressed in CHO cells assessed as inhibition of motilin-induced calcium release upto 10 uM", "format": "functional, cell-based", "conditions": "filed as antagonist", "how_it_was_run": "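Aequorin luminescence assay on whole CHO cells expressing cloned human motilin receptor, measuring inhibition of motilin-induced Ca2+ release. Agonist activity was also checked at concentrations up to 10 µM. Compounds were TFA salts held as 10 mM DMSO stocks at -60 °C.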"}, "Motilin receptor [2]": {"biological_target": "T1, Motilin receptor", "assay": "Displacement of [125I]motilin from human MOTR", "how_it_was_run": "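Competition binding on isolated membranes expressing human motilin receptor, with radioiodinated porcine motilin ([125I]-motilin) as tracer. 11-point concentration curves gave Ki, with a top test concentration of 10 µM. Compounds came from 10 mM DMSO stocks stored at -60 °C.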"}, "Motilin receptor [3]": {"biological_target": "T1, Motilin receptor", "assay": "Activity at human MOTR expressed in CHO cells assessed as inhibition of motilin-induced calcium release", "format": "functional, cell-based", "how_it_was_run": "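Whole CHO cells expressing cloned human motilin receptor; intracellular Ca2+ release evoked by motilin read out by aequorin luminescence. Compounds were tested in antagonist mode and also checked for agonist activity at concentrations up to 10 µM. Compound stocks were 10 mM in DMSO, stored at -60 °C.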"}}}
{"smiles": "CCC[C@@H]1NC(=O)[C@@H](C(C)C)NC(=O)[C@@H](Cc2ccc(OC)cc2)NCCOc2ccccc2CCCNC1=O", "values": [{"measurement": "Kb", "setting": "Oryctolagus cuniculus", "result": 100, "unit": "nM"}, {"measurement": "Activity", "setting": "Motilin receptor [1]", "result": "Antagonist"}, {"measurement": "Ki", "setting": "Motilin receptor [2]", "result": 8, "unit": "nM"}, {"measurement": "IC50", "setting": "Motilin receptor [3]", "result": 23, "unit": "nM"}]}
